Key:
[1] = biological target: Saccharomyces cerevisiae α-glucosidase (Saccharomyces cerevisiae, UniProt P53341); experiment: α-glucosidase inhibition assay; assay type: biochemical
[2] = biological target: α-glucosidase (Saccharomyces cerevisiae, UniProt P53341); experiment: affinity ultrafiltration UPLC–Q-TOF–MS/MS screening, binding rate; details: peak area reduction in CGB extract after ultrafiltration
Summary of the method: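 95% ethanol reflux extract of whole herb: three 3 h extractions at 1:13 m/v, then concentrated and dried. Extract incubated with yeast α-glucosidase and ultrafiltered on a 10 kDa membrane. Bound ligands released from the retentate with methanol and identified by UPLC-Q-TOF-MS/MS.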

α-glucosidase, sequence (P53341 whole entry): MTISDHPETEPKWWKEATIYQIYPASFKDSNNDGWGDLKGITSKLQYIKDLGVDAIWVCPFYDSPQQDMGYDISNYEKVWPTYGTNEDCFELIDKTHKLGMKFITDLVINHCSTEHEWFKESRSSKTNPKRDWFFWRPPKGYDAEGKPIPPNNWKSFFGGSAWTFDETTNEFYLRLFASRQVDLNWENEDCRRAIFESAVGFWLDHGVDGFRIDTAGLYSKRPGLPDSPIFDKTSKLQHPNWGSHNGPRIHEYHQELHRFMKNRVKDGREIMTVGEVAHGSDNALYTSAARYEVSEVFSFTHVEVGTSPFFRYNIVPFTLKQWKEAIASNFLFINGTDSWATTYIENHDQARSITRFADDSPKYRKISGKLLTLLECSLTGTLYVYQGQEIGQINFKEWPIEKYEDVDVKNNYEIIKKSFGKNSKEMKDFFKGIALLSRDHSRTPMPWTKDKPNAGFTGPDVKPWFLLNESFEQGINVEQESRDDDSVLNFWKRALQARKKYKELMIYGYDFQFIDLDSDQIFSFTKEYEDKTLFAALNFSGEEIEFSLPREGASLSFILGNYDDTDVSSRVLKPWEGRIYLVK
Saccharomyces cerevisiae α-glucosidase, sequence (P53341 whole entry): as above

| IC50 [1] | AD (affinity degree, binding rate to α-glucosidase) [2] | SMILES |
| --- | --- | --- |
| 1072.4 ± 0.54 µM | 23.4% | O=c1c(O[C@@H]2O[C@H](CO)[C@H](O)[C@H](O)[C@H]2O)c(-c2ccc(O)c(O)c2)oc2cc(O)cc(O)c12 [hyperoside] |
|  | 12.4% | O=c1c(O)c(-c2ccc(O)c(O)c2)oc2cc(O)cc(O)c12 [quercetin] |
| 436.35 ± 0.01 µM | 17.2% | COc1c(-c2ccc(O)c(O)c2)oc2cc(O)cc(O)c2c1=O [3-O-methylquercetin] |
